In ChEMBL document CHEMBL1667864, “Synthesis and biological assay of 4-aryl-6-chloro-quinoline derivatives as novel non-nucleoside anti-HBV agents” (Bioorg Med Chem, 2011):

Experiments:
[1] = Cytotoxicity against human HepG2(2.2.15) cells; format: cell-based
Hepatitis B virus [2] = assay: Antiviral activity against HBV infected in human HepG 2.215 cells assessed as inhibition of HBsAg secretion by ELISA; format: functional, organism-based; settings: HepG2.2.15
Hepatitis B virus [3] = assay: Antiviral activity against HBV infected in human HepG 2.215 cells assessed as inhibition of HBeAg secretion by ELISA; format: functional, organism-based; settings: HepG2.2.15
Hepatitis B virus [4] = assay: Antiviral activity against HBV infected in human HepG 2.215 cells assessed as inhibition of DNA replication by RT-PCR analysis; format: functional, organism-based; settings: HepG2.2.15
Method in brief: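 HepG 2.2.15 cells were seeded at 5 × 10⁵ per well, with medium changed every 2 days. After 6 days, compounds were added and fresh medium was fed every other day for another 6 days. Total DNA was isolated from collected cells, and HBV DNA was quantified by real-time PCR. IC₅₀ is the concentration giving 50% inhibition of HBV DNA replication.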

[5] = Selectivity index, CC50 for human HepG 2.215 cells to IC50 for HBV infected in human HepG 2.215 cells assessed as inhibition of DNA replication; format: functional
Method in brief: (§1)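 SI calculated as CC₅₀ (concentration killing 50% of HepG 2.2.15 cells) divided by IC₅₀ (50% inhibition of HBV DNA replication, HBeAg or HBsAg secretion).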

[6] = Selectivity index, CC50 for human HepG 2.215 cells to IC50 for HBV infected in human HepG 2.215 cells assessed as inhibition of HBsAg secretion; format: functional; method in brief: as §1
[7] = Selectivity index, CC50 for human HepG 2.215 cells to IC50 for HBV infected in human HepG 2.215 cells assessed as inhibition of HBeAg secretion; format: functional; method in brief: as §1

| Structure (SMILES) | IC50 (Hepatitis B virus [2]) [µM] | IC50 (Hepatitis B virus [3]) [µM] | IC50 (Hepatitis B virus [4]) [µM] | CC50 [1] [µM] | Selectivity Index [5] | Selectivity Index [6] | Selectivity Index [7] |
| --- | --- | --- | --- | --- | --- | --- | --- |
| CC(C)(C)[Si](OCCc1c(N2CCCCC2)nc2ccc(Cl)cc2c1-c1ccccc1Cl)(c1ccccc1)c1ccccc1 | > 969 | > 969 | 6.7 | > 969 | >143.7 | – | – |
| CC(C)(C)[Si](OCCc1c(Nn2nnc3ccccc32)nc2ccc(Cl)cc2c1-c1ccccc1Cl)(c1ccccc1)c1ccccc1 | > 1250 | > 1250 | 4.4 | > 1250 | >284.5 | – | – |
| CC(=O)OCCc1c(Cl)nc2ccc(Cl)cc2c1-c1ccccc1Cl | 147 | 70.9 | 6.1 | 116 | 19.1 | <1 | <1 |
| CC(C)(C)[Si](OCCc1c(N2CCOCC2)nc2ccc(Cl)cc2c1-c1ccccc1Cl)(c1ccccc1)c1ccccc1 | > 1200 | > 1200 | > 1200 | > 1200 | – | – | – |
| ClCCc1c(Cl)nc2ccc(Cl)cc2c1-c1ccccc1Cl | > 1400 | > 1400 | 19 | > 1400 | >73.8 | – | – |
| [N-]=[N+]=NCCc1c(Cl)nc2ccc(Cl)cc2c1-c1ccccc1Cl | > 2510 | > 2510 | 16.6 | > 2510 | >151.4 | – | – |
| CC(C)(C)[Si](OCCc1c(OCc2c(Cl)cccc2Cl)nc2ccc(Cl)cc2c1-c1ccccc1Cl)(c1ccccc1)c1ccccc1 | > 1030 | > 1030 | > 1030 | > 1030 | – | – | – |
| CS(=O)(=O)OCCc1c(Cl)nc2ccc(Cl)cc2c1-c1ccccc1Cl | 1020 | 647 | > 882 | 882 | – | <1 | >1.4 |
| CC(C)(C)[Si](OCCc1c(OCc2c(F)cccc2F)nc2ccc(Cl)cc2c1-c1ccccc1Cl)(c1ccccc1)c1ccccc1 | > 1870 | > 1870 | > 1870 | > 1870 | – | – | – |
| O=c1[nH]c2ccc(Cl)cc2c(-c2ccccc2Cl)c1CCO | 70.2 | 340 | 72.1 | 388 | 5.4 | 5.5 | 1.1 |
| OCCc1c(N2CCNCC2)nc2ccc(Cl)cc2c1-c1ccccc1Cl | > 5 | > 5 | > 5 | < 5 | – | <1 | <1 |
| [N-]=[N+]=NCCc1c(N=[N+]=[N-])nc2ccc(Cl)cc2c1-c1ccccc1Cl | > 2480 | > 2480 | 4.5 | > 2480 | >551.2 | – | – |
| COc1nc2ccc(Cl)cc2c(-c2ccccc2Cl)c1CCO | 66.3 | > 2710 | 6.9 | 141 | 20.5 | 2.1 | <1 |
| C[C@H](Cn1cnc2c(N)ncnc21)OCP(=O)(O)O [TENOFOVIR ANHYDROUS] | 1450 | – | 0.54 | > 1740 | >3222 | >1.2 | >1.5 |
| OCCc1c(N2CCOCC2)nc2ccc(Cl)cc2c1-c1ccccc1Cl | 323 | > 1590 | > 1590 | > 1590 | – | >4.9 | – |
| CC(C)(C)[Si](OCCc1c(OS(=O)(=O)C(F)(F)F)nc2ccc(Cl)cc2c1-c1ccccc1Cl)(c1ccccc1)c1ccccc1 | 454 | 767 | > 1560 | > 1560 | – | >3.4 | 2 |

Further lines, with some results ahead:

| IC50 (Hepatitis B virus [2]) [µM] | IC50 (Hepatitis B virus [3]) [µM] | IC50 (Hepatitis B virus [4]) [µM] | Structure (SMILES) | CC50 [1] [µM] | Selectivity Index [5] | Selectivity Index [6] | Selectivity Index [7] |
| --- | --- | --- | --- | --- | --- | --- | --- |
| 37.7 | 111 | 8.3 | OCCc1c(Nn2nnc3ccccc32)nc2ccc(Cl)cc2c1-c1ccccc1Cl | 82.4 | 10 | 2.2 | <1 |
| 18.2 | 12.2 | 17.7 | OCCc1c(OCc2c(Cl)cccc2Cl)nc2ccc(Cl)cc2c1-c1ccccc1Cl | 38.5 | 2.2 | 2.1 | 3.2 |
| 45.3 | 11.3 | 9.8 | OCCc1c(Cl)nc2ccc(Cl)cc2c1-c1ccccc1Cl | 42.5 | 4.3 | <1 | 3.8 |
| 16.5 | 367 | 6.8 | CS(=O)(=O)OCCc1c(OS(C)(=O)=O)nc2ccc(Cl)cc2c1-c1ccccc1Cl | 804 | 118.2 | 48.6 | 2.2 |
| 18.8 | > 1170 | 42.8 | CC(C)(C)[Si](OCCc1c(N2CCNCC2)nc2ccc(Cl)cc2c1-c1ccccc1Cl)(c1ccccc1)c1ccccc1 | < 18.8 | <4.43 | <1 | <1 |
| 43.5 | 1630 | 4.8 | OCCc1c(OCc2c(F)cccc2F)nc2ccc(Cl)cc2c1-c1ccccc1Cl | 109 | 22.7 | 2.5 | <1 |
| 37.5 | 50 | 151 | OCCc1c(N2CCCCC2)nc2ccc(Cl)cc2c1-c1ccccc1Cl | 155 | 1 | 4.1 | 3.1 |
